Experimental data as given in ChEMBL document CHEMBL2069243, “Synthesis and SAR of pyridothiazole substituted pyrimidine derived HCV replication inhibitors” (Bioorg Med Chem Lett, 2012).

Columns and labels:
Hepatitis C virus [1] = experiment: Antiviral activity against Hepatitis C virus 1b con1 infected in human hepatoma cells assessed as decrease in replicon RNA level after 3 days by RT-PCR analysis; assay type: functional, organism-based, Hepacivirus hominis; details: genotype 1b Con1, 72 h
Method in brief: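 Con1 genotype 1b replicon cells were seeded at 5000 cells/well one day before treatment. Compound in DMSO was added (final 0.5% DMSO, 10% FBS) as 10 serial twofold dilutions in triplicate. Cells were harvested 3 days after dosing. Replicon RNA was quantified by real-time RT-PCR (Taqman), normalized to GAPDH RNA, and EC50 was calculated.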

[2] = Cytotoxicity against human hepatoma cells after 3 days by MTS assay; assay type: cell-based
Method in brief: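 MTS cell proliferation assay on replicon cells handled as in the replicon activity assay (seeded one day before, 0.5% DMSO, 10% FBS, serial dilutions), read 3 days after dosing. CC50 is the concentration giving 50% inhibition relative to vehicle-treated cells.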

[3] = Drug uptake in rat liver at 10 mg/kg, po at 6 hrs; assay type: ADME, organism-based; parameters: dose 10 mg/kg, route oral; details: read-out: Drug uptake
Method in brief: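 Rats were dosed orally at 10 mpk in 0.4% methylcellulose, n=2. Animals were sacrificed at 6 h, and liver was harvested and processed to measure compound concentration (liver C6 h).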

[4] = AUC (0 to 6 hrs) in rat at 10 mg/kg, po; assay type: ADME, organism-based; parameters: time < 6 hr, dose 10 mg/kg, route oral; details: plasma
Method in brief: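 Rats were dosed orally at 10 mpk in 0.4% methylcellulose, n=2 per compound. Plasma was sampled at 8 time points up to 6 h, and exposure was reported as AUC0-6 h.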

[5] = Cytotoxicity against human hepatoma cells assessed as decrease in GADPH RNA level after 3 days by Rt-PCR analysis; assay type: cell-based
[6] = AUC in monkey at 3 mg/kg, po; assay type: ADME, organism-based, Macaca mulatta; parameters: dose 3 mg/kg, route oral; details: rhesus monkey, plasma
Method in brief: (§1)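 Oral dosing of the HCl salt at 3 mpk; plasma AUC reported in µM.h.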

[7] = AUC (0 to 24 hrs) in rat at 10 mg/kg, po; assay type: ADME, organism-based; parameters: time < 24 hr, dose 10 mg/kg, route oral; details: plasma
Hepatitis C virus [8] = experiment: Antiviral activity against Hepatitis C virus 2a by replicon-based assay; assay type: functional, organism-based, Hepacivirus hominis; details: genotype 2a
Cytochrome P450 2C9 = Cytochrome P450 2C9 (Homo sapiens, UniProt P11712); experiment: Inhibition of CYP2C9; assay type: ADME
Chain of Cytochrome P450 2C9 (P11712 whole entry): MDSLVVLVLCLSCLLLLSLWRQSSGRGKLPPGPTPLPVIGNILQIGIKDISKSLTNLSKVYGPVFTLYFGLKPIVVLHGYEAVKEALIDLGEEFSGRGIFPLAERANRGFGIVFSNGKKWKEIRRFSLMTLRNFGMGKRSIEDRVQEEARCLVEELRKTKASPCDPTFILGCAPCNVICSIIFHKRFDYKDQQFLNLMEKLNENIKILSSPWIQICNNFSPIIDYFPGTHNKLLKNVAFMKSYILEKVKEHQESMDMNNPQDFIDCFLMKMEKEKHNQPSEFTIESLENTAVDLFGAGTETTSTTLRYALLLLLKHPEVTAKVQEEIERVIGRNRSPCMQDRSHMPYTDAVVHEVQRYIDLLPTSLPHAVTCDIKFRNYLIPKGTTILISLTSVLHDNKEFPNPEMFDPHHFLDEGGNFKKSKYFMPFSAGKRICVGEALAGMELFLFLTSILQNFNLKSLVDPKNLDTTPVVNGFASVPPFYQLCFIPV

Hepatitis C virus [9] = experiment: Antiviral activity against Hepatitis C virus 1a by replicon-based assay; assay type: functional, organism-based, Hepacivirus hominis; details: subtype 1a
Cytochrome P450 2D6 = Cytochrome P450 2D6 (Homo sapiens, UniProt P10635); experiment: Inhibition of CYP2D6; assay type: ADME
Chain of Cytochrome P450 2D6 (P10635 whole entry): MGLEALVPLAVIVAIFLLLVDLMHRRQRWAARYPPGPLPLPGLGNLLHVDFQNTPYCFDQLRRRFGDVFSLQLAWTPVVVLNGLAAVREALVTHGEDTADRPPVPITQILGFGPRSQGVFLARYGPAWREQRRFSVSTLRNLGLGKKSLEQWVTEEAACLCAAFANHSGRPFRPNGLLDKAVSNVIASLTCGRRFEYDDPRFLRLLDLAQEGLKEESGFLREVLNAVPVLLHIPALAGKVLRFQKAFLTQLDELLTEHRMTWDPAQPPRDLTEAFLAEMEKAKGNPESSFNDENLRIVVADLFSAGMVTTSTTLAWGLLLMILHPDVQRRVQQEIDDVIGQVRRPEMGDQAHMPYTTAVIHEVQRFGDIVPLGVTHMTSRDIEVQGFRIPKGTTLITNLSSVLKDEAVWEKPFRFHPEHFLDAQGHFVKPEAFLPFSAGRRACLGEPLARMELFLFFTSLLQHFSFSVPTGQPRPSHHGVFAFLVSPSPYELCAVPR

[10] = AUC in dog at 3 mg/kg, po; assay type: ADME, organism-based, Canis lupus familiaris; parameters: dose 3 mg/kg, route oral; details: plasma; method in brief: as §1
Cytochrome P450 3A4 = Cytochrome P450 3A4 (Homo sapiens, UniProt P08684); experiment: Inhibition of CYP3A4; assay type: ADME
Chain of Cytochrome P450 3A4 (P08684 whole entry): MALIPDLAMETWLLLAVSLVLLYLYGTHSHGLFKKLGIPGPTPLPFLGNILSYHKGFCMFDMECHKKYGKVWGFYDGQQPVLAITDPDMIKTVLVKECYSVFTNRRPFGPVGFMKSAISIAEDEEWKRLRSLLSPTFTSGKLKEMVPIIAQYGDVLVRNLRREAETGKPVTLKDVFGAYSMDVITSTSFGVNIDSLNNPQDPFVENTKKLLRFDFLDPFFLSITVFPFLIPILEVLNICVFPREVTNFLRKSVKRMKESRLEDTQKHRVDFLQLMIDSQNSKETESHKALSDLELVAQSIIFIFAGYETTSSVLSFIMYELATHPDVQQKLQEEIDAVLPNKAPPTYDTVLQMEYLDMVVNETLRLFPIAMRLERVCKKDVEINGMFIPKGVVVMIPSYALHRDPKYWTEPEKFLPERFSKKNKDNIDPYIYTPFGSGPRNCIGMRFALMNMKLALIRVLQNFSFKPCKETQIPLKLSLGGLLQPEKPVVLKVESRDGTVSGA

[11] = Half life in monkey at 3 mg/kg, po; assay type: ADME, organism-based, Macaca mulatta; parameters: dose 3 mg/kg, route oral; details: rhesus monkey, in vivo
[12] = Oral bioavailability in dog at 3 mg/kg; assay type: ADME, organism-based, Canis lupus familiaris; details: in vivo
[13] = Half life in rat at 10 mg/kg, po; assay type: ADME, organism-based; parameters: dose 10 mg/kg, route oral; details: in vivo
[14] = Clearance in rat at 10 mg/kg, po; assay type: ADME, organism-based; parameters: dose 10 mg/kg, route oral; details: in vivo
[15] = Half life in dog at 3 mg/kg, po; assay type: ADME, organism-based, Canis lupus familiaris; parameters: dose 3 mg/kg, route oral; details: in vivo
[16] = Oral bioavailability in rat at 10 mg/kg; assay type: ADME, organism-based; details: in vivo
[17] = Clearance in monkey at 3 mg/kg, po; assay type: ADME, organism-based, Macaca mulatta; parameters: dose 3 mg/kg, route oral; details: rhesus monkey, in vivo
[18] = Cytotoxicity against human hepatoma cells assessed as inhibition of [14C]thymidine incorporation after 3 days by TopCount analysis; assay type: cell-based
Method in brief: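 Replicon cells were seeded in scintillating microplates one day before treatment. Compound dilutions in triplicate were added with [methyl-14C]-thymidine (final 0.5 uCi/mL) and incubated 3 days. Incorporated label was counted by scintillation proximity. DNA CC50 is the concentration giving 50% inhibition of thymidine incorporation versus vehicle-treated cells.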

[19] = Clearance in dog at 3 mg/kg, po; assay type: ADME, organism-based, Canis lupus familiaris; parameters: dose 3 mg/kg, route oral; details: in vivo
[20] = Oral bioavailability in monkey at 3 mg/kg; assay type: ADME, organism-based, Macaca mulatta; details: rhesus monkey, in vivo

| Compound | EC50 (Hepatitis C virus [1]) [µM] | CC50 at 72 h [2] [µM] | concentration at 6 h [3] [ng/g] | AUC(0-t) at 6 h [4] [µM·h] | CC50 at 72 h [5] [µM] | other results |
| --- | --- | --- | --- | --- | --- | --- |
| CCCc1nccc2sc(-c3c(C)nc(N[C@H](C)c4ccc(OC(F)(F)F)cc4)nc3N[C@@H]3C[C@H](CO)[C@@H](O)[C@H]3O)nc12 | 0.02 | 13 | 1260 | 0.8 | 13 |  |
| Cc1nc(N[C@H](C)c2ccc(OC(F)(F)F)cc2)nc(N[C@@H]2C[C@H](CO)[C@@H](O)[C@H]2O)c1-c1nc2c(C(C)C)nccc2s1 | 0.026 | 10 | 8500 | 3.2 | 11 |  |
| Cc1nc(N[C@H](C)c2ccc(OC(F)(F)F)cc2)nc(N[C@@H]2C[C@H](CO)[C@@H](O)[C@H]2O)c1-c1nc2c(CC(C)(C)C)nccc2s1 | 0.026 | 13 | 4400 | 3.2 | 10 |  |
| Cc1nc(N[C@H](C)c2ccc(OC(F)(F)F)cc2)nc(N[C@@H]2C[C@H](CO)[C@@H](O)[C@H]2O)c1-c1nc2c(C3CCC3)nccc2s1 | 0.016 | 5 | 4900 | 3.3 | 5 |  |
| Cc1nc(N[C@H](C)c2ccc(OC(F)(F)F)cc2)nc(N[C@@H]2C[C@H](CO)[C@@H](O)[C@H]2O)c1-c1nc2c(C3CC3)nccc2s1.Cl | 0.06 | > 25 | 11000 |  | 25 | AUC [6]: 1.3 µM·h; AUC(0-t) at 24 h [7]: 5.2 µM·h; EC50 (Hepatitis C virus [8]): 0.18 µM; INH (Cytochrome P450 2C9): > 20 µM; EC50 (Hepatitis C virus [9]): 0.4 µM; INH (Cytochrome P450 2D6): > 20 µM; AUC [10]: 5.1 µM·h; INH (Cytochrome P450 3A4): > 20 µM; half-life [11]: 4.4 h; bioavailability [12]: 32%; half-life [13]: 5 h; CL/F [14]: 11 mL/min/kg; half-life [15]: 5.2 h; bioavailability [16]: 18%; CL/F [17]: 7.2 mL/min/kg; CC50 at 72 h [18]: > 25 µM; CL/F [19]: 4.2 mL/min/kg; bioavailability [20]: 12% |
| Cc1nc(N[C@H](C)c2ccc(OC(F)(F)F)cc2)nc(N[C@@H]2C[C@H](CO)[C@@H](O)[C@H]2O)c1-c1nc2c(CCC#N)nccc2s1 | 0.034 | 12 | 16 | 0.4 | 12 |  |
| Cc1cc2sc(-c3c(C)nc(N[C@H](C)c4ccc(OC(F)(F)F)cc4)nc3N[C@@H]3C[C@H](CO)[C@@H](O)[C@H]3O)nc2c(C)n1 | 0.043 | 12 | 9800 | 5.6 | 20 |  |
| CCc1nc(C)cc2sc(-c3c(C)nc(N[C@H](C)c4ccc(OC(F)(F)F)cc4)nc3N[C@@H]3C[C@H](CO)[C@@H](O)[C@H]3O)nc12 | 0.264 | 24 | 257 | 25 | 23 |  |
| Cc1nc(NC2CC2)nc(N[C@@H]2C[C@H](CO)[C@@H](O)[C@H]2O)c1-c1nc2cnccc2s1 | 0.125 | 19 | 276 | 1.4 | 25 |  |
| Cc1nc(Nc2ccccc2)nc(N[C@@H]2C[C@H](CO)[C@@H](O)[C@H]2O)c1-c1nc2cnccc2s1 | 0.168 | > 25 | 29 | 0.2 | 25 |  |
| COc1cc(CCNc2nc(C)c(-c3nc4cnccc4s3)c(N[C@@H]3C[C@H](CO)[C@@H](O)[C@H]3O)n2)cc(OC)c1 | 0.012 | 19 | 100 | 0.1 | 25 |  |
| Cc1nc(N(C)Cc2ccccc2)nc(N[C@@H]2C[C@H](CO)[C@@H](O)[C@H]2O)c1-c1nc2cnccc2s1 | 0.301 | > 25 | 100 | 0.2 | 25 |  |
| Cc1nc(N[C@H](C)c2ccccc2)nc(N[C@@H]2C[C@H](CO)[C@@H](O)[C@H]2O)c1-c1nc2cnccc2s1 | 0.007 | > 25 | 104 | 0.2 | 25 |  |
| Cc1nc(N[C@@H](C)c2ccccc2)nc(N[C@@H]2C[C@H](CO)[C@@H](O)[C@H]2O)c1-c1nc2cnccc2s1 | 0.222 | > 25 | 77 | 0.1 | 25 |  |
| Cc1ccc([C@@H](C)Nc2nc(C)c(-c3nc4cnccc4s3)c(N[C@@H]3C[C@H](CO)[C@@H](O)[C@H]3O)n2)cc1 | 0.114 | > 25 | 116 | 0.1 | 25 |  |
| COc1cc(OC)cc([C@@H](C)Nc2nc(C)c(-c3nc4cnccc4s3)c(N[C@@H]3C[C@H](CO)[C@@H](O)[C@H]3O)n2)c1 | 0.037 | 25 | 17 | 0.1 | 25 |  |
| Cc1nc(N[C@H](C)c2ccccc2OC(F)(F)F)nc(N[C@@H]2C[C@H](CO)[C@@H](O)[C@H]2O)c1-c1nc2cnccc2s1 | 0.017 | 23 | 506 | 0.5 | 24 |  |
| Cc1nc(N[C@H](C)c2ccc(OC(F)(F)F)cc2)nc(N[C@@H]2C[C@H](CO)[C@@H](O)[C@H]2O)c1-c1nc2cnccc2s1 | 0.016 | > 25 | 1800 | 1.6 | 25 | CC50 at 72 h [18]: 6 µM |
| Cc1nc(N[C@H](C)c2ccc(OC(F)(F)F)cc2)nc(N[C@@H]2C[C@H](CO)[C@@H](O)[C@H]2O)c1-c1nc2c(C)nccc2s1.Cl | 0.016 | > 25 | 2820 |  | 25 | AUC [6]: 0.3 µM·h; AUC(0-t) at 24 h [7]: 1.1 µM·h; EC50 (Hepatitis C virus [8]): 0.08 µM; INH (Cytochrome P450 2C9): > 20 µM; EC50 (Hepatitis C virus [9]): 0.07 µM; INH (Cytochrome P450 2D6): > 20 µM; AUC [10]: 2.9 µM·h; INH (Cytochrome P450 3A4): > 20 µM; half-life [11]: 3.3 h; bioavailability [12]: 31%; half-life [13]: 2.5 h; CL/F [14]: 40 mL/min/kg; half-life [15]: 4.2 h; bioavailability [16]: 15%; CL/F [17]: 20 mL/min/kg; CC50 at 72 h [18]: > 25 µM; CL/F [19]: 9.8 mL/min/kg; bioavailability [20]: 7% |
| CCc1nccc2sc(-c3c(C)nc(N[C@H](C)c4ccc(OC(F)(F)F)cc4)nc3N[C@@H]3C[C@H](CO)[C@@H](O)[C@H]3O)nc12 | 0.02 | 7 | 6000 | 5.8 | 7 |  |
